Assay results from ChEMBL document CHEMBL1123290, “Synthesis, antimalarial activity, and quantitative structure-activity relationships of tebuquine and a series of related 5-[(7-chloro-4-quinolinyl)amino]-3-[(alkylamino)methyl] [1,1'-biphenyl]-2-ols and N omega-oxides” (1986).

Tests used:
Format in all cases: functional
Mus musculus [1] = assay: Antimalarial activity, administered as a single subcutaneous dose of 640 mg/kg, 72 hrs post infection measured as number of mice (Mus musculus) surviving at 60 days post infection
How it was run: (§1)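 Mice were infected with a normal drug-sensitive Plasmodium berghei strain. At 72 h postinfection each received one subcutaneous dose of compound dissolved or suspended in peanut oil, in five-mouse groups per dose. The read-out was the number of mice alive at 60 days postinfection, which were scored as cured.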

Plasmodium berghei [2] = assay: Change in mean survival time for control (average 6.2 days) versus treated mice (Mus musculus) 72 hrs after 320 mg/kg subcutaneous dose
Mus musculus [3] = assay: Antimalarial activity of compound administered as a single subcutaneous dose of 10mg/kg, 72 hrs post infection measured as number of mice (Mus musculus) surviving at 60 days post infection; how it was run: as §1
Plasmodium berghei [4] = assay: Antimalarial activity in primary screen
Plasmodium berghei [5] = assay: Antimalarial activity as 60-day survivors in infected mice (Mus musculus) after single 320mg/kg subcutaneous dose 72 hr post infection; how it was run: as §1
Plasmodium berghei [6] = assay: Change in mean survival time for control (average of 6.2 days) versus treated mice (Mus musculus) 72 hrs after 80 mg/kg subcutaneous dose
Plasmodium berghei [7] = assay: Change in mean survival time for control (average 6.2 days) versus treated mice (Mus musculus) 72 hrs after 160 mg/kg subcutaneous dose
Plasmodium berghei [8] = assay: Change in mean survival time for control (average 6.2 days) versus treated mice (Mus musculus) 72 hrs after 20 mg/kg subcutaneous dose
Plasmodium berghei [9] = assay: Difference in mean survival time in mice (Mus musculus) (control = 6.2 days) after single 40mg/kg subcutaneous dose 72hr post infection
Plasmodium berghei [10] = assay: Change in mean survival time for control (average 6.2 days) versus treated mice (Mus musculus) 72 hrs after 640 mg/kg subcutaneous dose
Mus musculus [11] = assay: Compound was evaluated for parenteral antimalarial activity against Plasmodium berghei in mice (Mus musculus) after single dose (40 mg/kg subcutaneous); no of mice (Mus musculus) surviving at 60 days post infection, 3 cured; how it was run: as §1
Plasmodium berghei [12] = assay: Change in mean survival time for control (average 6.2 days) versus treated mice (Mus musculus) 72 hrs after 5 mg/kg subcutaneous dose
Plasmodium berghei [13] = assay: Change in mean survival time for control (average 6.2 days) versus treated mice (Mus musculus) 72 hrs after […] subcutaneous dose
Plasmodium berghei [14] = assay: Antimalarial activity as 60-day survivors in Plasmodium berghei infected mice (Mus musculus) after single 160mg/kg subcutaneous dose 72 hr post infection; how it was run: as §1
Plasmodium berghei [15] = assay: (§2) Change in mean survival time for control (average 6.2 days) versus treated mice (Mus musculus) 72 hrs after […] subcutaneous dose
Mus musculus [16] = assay: Antimalarial activity, administered as a single subcutaneous dose of 80 mg/kg, 72 hrs post infection measured as number of mice (Mus musculus) surviving at 60 days post infection; how it was run: as §1
Plasmodium berghei [17] = assay: Change in mean survival time for control (average 6.2 days) versus treated mice (Mus musculus) 72 hrs after 10 mg/kg subcutaneous dose
Mus musculus [18] = assay: Delta MST, difference in mean survival time of the control mice (an average of 6.2 days) from the mean survival time of the treated mice after a single sc dose of 1.25 mg/kg, 72-h postinfection; settings: route subcutaneous
Plasmodium berghei [19] = assay: Antimalarial activity as 60-day survivors in infected mice (Mus musculus) after single 20 mg/kg subcutaneous dose 72hr post infection; how it was run: as §1
Mus musculus [20] = assay: Antimalarial activity, administered as a single subcutaneous dose of 40 mg/kg, 72 hrs post infection measured as number of mice (Mus musculus) surviving at 60 days post infection; how it was run: as §1
Mus musculus [21] = assay: Delta MST, difference in mean survival time of the control mice (an average of 6.2 days) from the mean survival time of the treated mice after a single sc dose of 160 mg/kg, 72-h postinfection; settings: route subcutaneous
Mus musculus [22] = assay: Antimalarial activity of compound administered as a single subcutaneous dose of 20 mg/kg, 72 hrs post infection measured as number of mice (Mus musculus) surviving at 60 days post infection; how it was run: as §1
Mus musculus [23] = assay: Antimalarial activity of compound administered as a single subcutaneous dose of 160mg/kg, 72-h postinfection measured as number of mice (Mus musculus) surviving at 60 days postinfection; how it was run: as §1
Mus musculus [24] = assay: Antimalarial activity of compound administered as a single subcutaneous dose of 80mg/kg, 72-h postinfection measured as number of mice (Mus musculus) surviving at 60 days postinfection; how it was run: as §1
Mus musculus [25] = assay: Antimalarial activity of compound administered as a single subcutaneous dose of 320 mg/kg, 72 hrs post infection measured as number of mice (Mus musculus) surviving at 60 days post infection; how it was run: as §1
Mus musculus [26] = assay: Antimalarial activity of compound administered as a single subcutaneous dose of 40 mg/kg, 72-h postinfection measured as number of mice (Mus musculus) surviving at 60 days postinfection; how it was run: as §1
Plasmodium berghei [27] = assay: Change in mean survival time of Plasmodium berghei infected mice (Mus musculus) on 1.25 mg/kg subcutaneous dose
Plasmodium berghei [28] = assay: Difference in mean survival time of Plasmodium berghei infected mice (Mus musculus) after 10 mg/kg subcutaneous dose
Plasmodium berghei [29] = assay: Change in mean survival time of Plasmodium berghei infected mice (Mus musculus) after […] subcutaneous dose
Mus musculus [30] = assay: Compound was evaluated for parenteral antimalarial activity against Plasmodium berghei in mice (Mus musculus) after single dose (1.25 mg/kg subcutaneously)
Plasmodium berghei [31] = assay: Change in mean survival time in control (average 6.2 days) versus treated mice (Mus musculus) after 80 mg/kg subcutaneous dose
Plasmodium berghei [32] = assay: as §2; remark: listed apart in the source
Plasmodium berghei [33] = assay: Change in mean survival time for control (average 6.2 days) versus treated mice (Mus musculus) after 20 mg/kg subcutaneous dose
Plasmodium berghei [34] = assay: Change in mean survival time for control (average 6.2 days) versus treated mice (Mus musculus) after 160 mg/kg subcutaneous dose
Plasmodium berghei [35] = assay: Change in mean survival time for control (average 6.2 days) versus treated mice (Mus musculus) after 40 mg/kg subcutaneous dose
Plasmodium berghei [36] = assay: Change in mean survival time of Plasmodium berghei infected mice (Mus musculus) after 5 mg/kg subcutaneous dose
Plasmodium berghei [37] = assay: Change in mean survival time for control (average 6.2 days) versus treated mice (Mus musculus) after 320 mg/kg subcutaneous dose
Mus musculus [38] = assay: Compound was evaluated for parenteral antimalarial activity against Plasmodium berghei in mice (Mus musculus) after single dose (80 mg/kg subcutaneously)
Mus musculus [39] = assay: Compound was evaluated for parenteral antimalarial activity against Plasmodium berghei in mice (Mus musculus) after single dose (mg/kg subcutaneously) 40
Mus musculus [40] = assay: Compound was evaluated for parenteral antimalarial activity against Plasmodium berghei in mice (Mus musculus) after single dose (mg/kg subcutaneously) 20

Row | SMILES | No. of mice cured (Mus musculus [1]) | Delta MST (Plasmodium berghei [2]) [days] | ED30 (Plasmodium berghei [4]) [mg/kg] | No. of mice cured (Plasmodium berghei [5]) | Delta MST (Plasmodium berghei [6]) [days] | Delta MST (Plasmodium berghei [7]) [days] | Delta MST (Plasmodium berghei [8]) [days] | Delta MST (Plasmodium berghei [9]) [days] | Delta MST (Plasmodium berghei [10]) [days] | Delta MST (Plasmodium berghei [12]) [days] | Delta MST (Plasmodium berghei [13]) [days] | No. of mice cured (Plasmodium berghei [14]) | Delta MST (Plasmodium berghei [15]) [days] | No. of mice cured (Mus musculus [16]) | Delta MST (Plasmodium berghei [17]) [days] | also measured
1 | CCN(CC)Cc1cc(Nc2ccnc3cc(Cl)ccc23)cc(-c2cccc(C(F)(F)F)c2)c1O | 3 | 21.9 | 16.3 | 3 | 28.2 | 21.9 | 23.7 | 31.4 | 17.9 | 13.5 | 9.7 | 4 | 0.5 | 2 | 15.2 | No. of mice cured (Mus musculus [3]): 1; No. of mice cured (Mus musculus [11]): 3
2 | Oc1c(CNC2CCCCC2)cc(Nc2ccnc3cc(Cl)ccc23)cc1-c1ccc(Cl)cc1 | 4 | -0.4 |  | 4 | 23.6 | 20.6 | 12.9 | 17.9 | 17.6 | 1.5 | 0.5 | 4 |  | 3 | 4.1 | Delta MST (Mus musculus [18]): 0.7 days
3 | CCN(CC)Cc1cc(Nc2ccnc3cc(Cl)ccc23)cc(-c2cccc(Cl)c2)c1O | 4 |  | 17.3 | 5 |  |  | 22.4 | 29.4 | 21.9 | 3.9 | 1.3 | 4 | 0.3 | 2 | 15.5 | No. of mice cured (Plasmodium berghei [19]): 1; No. of mice cured (Mus musculus [20]): 3; Delta MST (Mus musculus [21]): 31.9 days
4 | CC(C)(C)NCc1cc(Nc2ccnc3cc(Cl)ccc23)cc(-c2ccccc2)c1O | 1 | 12.3 |  |  | 27.3 | 12.8 | 14.8 | 20.2 | 13 | 13.7 | 5.3 |  | 0.3 |  | 29.5 | No. of mice cured (Mus musculus [22]): 1; No. of mice cured (Mus musculus [23]): 1; No. of mice cured (Mus musculus [24]): 1; No. of mice cured (Mus musculus [25]): 1; No. of mice cured (Mus musculus [26]): 2
5 | CCN(CC)Cc1cc(Nc2cc[n+]([O-])c3cc(Cl)ccc23)cc(-c2cccc(C(F)(F)F)c2)c1O | 4 |  | 113 | 1 |  |  |  |  |  |  |  |  |  |  |  | Delta MST (Plasmodium berghei [27]): 0.3 days; Delta MST (Plasmodium berghei [28]): 1.1 days; Delta MST (Plasmodium berghei [29]): -0.1 days; Delta MST (Mus musculus [30]): 0.3; Delta MST (Plasmodium berghei [31]): 11.7 days; Delta MST (Plasmodium berghei [32]): 27.9 days; Delta MST (Plasmodium berghei [33]): 5.9 days; Delta MST (Plasmodium berghei [34]): 21.1 days; Delta MST (Plasmodium berghei [35]): 8.5 days; Delta MST (Plasmodium berghei [36]): 0.3 days; Delta MST (Plasmodium berghei [37]): 24.9 days
6 | CCN(CC)Cc1cc(Nc2cc[n+]([O-])c3cc(Cl)ccc23)cc(CN(CC)CC)c1O | 3 |  |  | 3 |  |  |  |  |  |  |  | 1 |  |  |  | Delta MST (Mus musculus [38]): 8.5 days; Delta MST (Mus musculus [39]): 6.9 days; Delta MST (Mus musculus [40]): 3.9 days
